Values after ≈ are worked out from the molar mass of the structure shown.
Key:
[1] = Antiplatelet aggregation activity against ADP-induced rabbit platelet assessed as platelet aggregation at 100 ug/mL relative to control; assay type: functional, Oryctolagus cuniculus
In short: (§1)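 Blood from rabbit marginal ear vein was mixed with EDTA to a final 6 mM. It was spun at 90g for 10 min at room temperature to give platelet-rich plasma, then at 500g for 10 min. Platelets were preincubated with sample or 0.5% DMSO for 1 min at 37 °C, then triggered with ADP, arachidonic acid, collagen (10 µg/mL) or PAF (2 ng/mL). Mean ± S.D.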

[2] = Antiplatelet aggregation activity against arachidonic acid-induced rabbit platelet assessed as platelet aggregation at 100 ug/mL relative to control; assay type: functional, Oryctolagus cuniculus; in short: as §1
[3] = Antiplatelet aggregation activity against platelet activating factor-induced rabbit platelet assessed as platelet aggregation at 100 ug/mL relative to control; assay type: functional, Oryctolagus cuniculus; in short: as §1
[4] = Antiplatelet aggregation activity against collagen-induced rabbit platelet assessed as platelet aggregation at 100 ug/mL relative to control; assay type: functional, Oryctolagus cuniculus; in short: as §1
KB = assay: Cytotoxicity against human KB cells; assay type: functional, cell-based
A549 = assay: Cytotoxicity against human A549 cells; assay type: functional, cell-based
HCT-8 = assay: Cytotoxicity against human HCT8 cells; assay type: functional, cell-based
P388 [5] = assay: Cytotoxicity against mouse P388 cells; assay type: functional, cell-based
RPMI-7951 = assay: Cytotoxicity against human RPMI7951 cells; assay type: functional, cell-based
TE-671 = assay: Cytotoxicity against human TE671 cells; assay type: functional, cell-based
P388 [6] = assay: In vivo cytotoxic activity against mouse P388 cells at 1 mg/kg relative to control; assay type: functional

| SMILES | Activity [1] [%] | Activity [2] [%] | Activity [3] [%] | Activity [4] [%] | IC50 (KB) [ng/mL] | IC50 (A549) [ng/mL] | IC50 (HCT-8) [ng/mL] | IC50 (P388 [5]) [ng/mL] | IC50 (RPMI-7951) [ng/mL] | IC50 (TE-671) [ng/mL] | T/C (P388 [6]) [%] |
| --- | --- | --- | --- | --- | --- | --- | --- | --- | --- | --- | --- |
| COC(=O)[C@H]1[C@@H](O)[C@@]2(O)c3c(OC)cc(OC)cc3O[C@@]2(c2ccc(OC)cc2)[C@@H]1c1ccccc1 [AGLAFOLIN] | 85.2 | 0 | 0 | 88.6 | 1 (≈ 0.00203 µM) | 1 (≈ 0.00203 µM) | 5 (≈ 0.0102 µM) | 2 (≈ 0.00406 µM) | 1 (≈ 0.00203 µM) | 1 (≈ 0.00203 µM) |  |
| COc1cc2ccc(=O)oc2cc1O [SCOPOLETIN] | 65.3 | 79.2 | 90.5 | 79.2 | 4000 (≈ 20.8 µM) |  |  |  |  |  |  |
| CC[C@]1(O)C[C@@H]2CN(CCc3c([nH]c4ccccc34)[C@@](C(=O)OC)(c3cc4c(cc3OC)N(C)[C@H]3[C@@](O)(C(=O)OC)[C@H](OC(C)=O)[C@]5(CC)C=CCN6CC[C@]43[C@@H]65)C2)C1.O=S(=O)(O)O [VINBLASTINE SULFATE] |  |  |  |  |  | 2 | 5 |  |  |  |  |
| COc1cccc2c1C(=O)c1c(O)c3c(c(O)c1C2=O)C[C@@](O)(C(=O)CO)C[C@@H]3O[C@H]1C[C@H](N)[C@H](O)[C@H](C)O1.Cl [DOXORUBICIN HYDROCHLORIDE] |  |  |  |  |  | 150 | 300 |  |  |  |  |
| COc1ccc([C@@]23Oc4cc(OC)cc(OC)c4[C@]2(O)[C@H](O)[C@H](C(=O)N(C)C)[C@H]3c2ccccc2)cc1 [ROCAGLAMIDE] | 77.6 | 90.5 | 85.5 | 83.8 | 6 (≈ 0.0119 µM) | 6 (≈ 0.0119 µM) | 7 (≈ 0.0138 µM) | 5 (≈ 0.00989 µM) | 2 (≈ 0.00396 µM) | 6 (≈ 0.0119 µM) | 156 |
| COc1cc([C@@H]2c3cc4c(cc3[C@@H](O[C@@H]3O[C@@H]5CO[C@@H](C)O[C@H]5[C@H](O)[C@H]3O)[C@H]3COC(=O)[C@H]23)OCO4)cc(OC)c1O [ETOPOSIDE] |  |  |  |  | 120 (≈ 0.204 µM) |  |  | 2620 (≈ 4.45 µM) |  |  |  |
